For assay [1], the system named is Staphylococcus aureus. The assay can be described thus: Growth inhibition of methicillin/linezolid-resistant Staphylococcus aureus NRS271 at 0.2 mM incubated for overnight. Format: functional, organism-based. The method in brief:
(§1)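 Overnight cultures washed in PBS and diluted in TSB to OD600 ~1.0. Inoculated to a final OD600 of about 0.05 into TSB containing compound (0.2 or 0.05 mM, from a 20 mM DMSO stock) or DMSO growth control, overlaid with paraffin wax. OD600 read every 30 min during overnight incubation at 37 °C.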

The subject of assay [2] is Staphylococcus aureus. The assay can be described thus: Inhibition of pigmentation in methicillin-resistant Staphylococcus aureus USA300 LAC after 48 hrs by spectrophotometric method. Format: functional, organism-based. The method in brief: (§2)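 Bacteria grown in 4 mL TSB for 48 h at 37 °C with compound serially diluted from DMSO, in duplicate; DMSO vehicle control and non-pigmented CrtN mutant as reference. Cells from 3 mL of culture washed twice with 0.01 M PBS and pigment extracted into methanol. Absorbance read at 450 nm; IC50 fitted from the concentration series.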

The next assay relates to HepG2. The assay can be described thus: Cytotoxicity against human HepG2 cells assessed as reduction in cell viability after 72 hrs by CCK-8 assay. It counts as functional. Particulars: HepG2, 72 h. The method, boiled down: (§3)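 HepG2 or HEK-293T cells were seeded at 5000 per well and grown 24 h at 37 °C, 5% CO₂. Cells were then exposed to compound for 72 h; compound came from DMSO, diluted in medium to final DMSO <0.4%, with a DMSO-matched vehicle control. Viability was read by 10% CCK-8 for 1 h, absorbance 450 nm, in triplicate.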

The target in assay [3] is Voltage-gated inwardly rectifying potassium channel KCNH2 (Homo sapiens, UniProt Q12809). The experiment in a line: Inhibition of human ERG expressed in CHO cells at holding potential of -80 mV by whole cell Qpatch assay. Format: cell-based.
Voltage-gated inwardly rectifying potassium channel KCNH2, sequence (Q12809 whole entry): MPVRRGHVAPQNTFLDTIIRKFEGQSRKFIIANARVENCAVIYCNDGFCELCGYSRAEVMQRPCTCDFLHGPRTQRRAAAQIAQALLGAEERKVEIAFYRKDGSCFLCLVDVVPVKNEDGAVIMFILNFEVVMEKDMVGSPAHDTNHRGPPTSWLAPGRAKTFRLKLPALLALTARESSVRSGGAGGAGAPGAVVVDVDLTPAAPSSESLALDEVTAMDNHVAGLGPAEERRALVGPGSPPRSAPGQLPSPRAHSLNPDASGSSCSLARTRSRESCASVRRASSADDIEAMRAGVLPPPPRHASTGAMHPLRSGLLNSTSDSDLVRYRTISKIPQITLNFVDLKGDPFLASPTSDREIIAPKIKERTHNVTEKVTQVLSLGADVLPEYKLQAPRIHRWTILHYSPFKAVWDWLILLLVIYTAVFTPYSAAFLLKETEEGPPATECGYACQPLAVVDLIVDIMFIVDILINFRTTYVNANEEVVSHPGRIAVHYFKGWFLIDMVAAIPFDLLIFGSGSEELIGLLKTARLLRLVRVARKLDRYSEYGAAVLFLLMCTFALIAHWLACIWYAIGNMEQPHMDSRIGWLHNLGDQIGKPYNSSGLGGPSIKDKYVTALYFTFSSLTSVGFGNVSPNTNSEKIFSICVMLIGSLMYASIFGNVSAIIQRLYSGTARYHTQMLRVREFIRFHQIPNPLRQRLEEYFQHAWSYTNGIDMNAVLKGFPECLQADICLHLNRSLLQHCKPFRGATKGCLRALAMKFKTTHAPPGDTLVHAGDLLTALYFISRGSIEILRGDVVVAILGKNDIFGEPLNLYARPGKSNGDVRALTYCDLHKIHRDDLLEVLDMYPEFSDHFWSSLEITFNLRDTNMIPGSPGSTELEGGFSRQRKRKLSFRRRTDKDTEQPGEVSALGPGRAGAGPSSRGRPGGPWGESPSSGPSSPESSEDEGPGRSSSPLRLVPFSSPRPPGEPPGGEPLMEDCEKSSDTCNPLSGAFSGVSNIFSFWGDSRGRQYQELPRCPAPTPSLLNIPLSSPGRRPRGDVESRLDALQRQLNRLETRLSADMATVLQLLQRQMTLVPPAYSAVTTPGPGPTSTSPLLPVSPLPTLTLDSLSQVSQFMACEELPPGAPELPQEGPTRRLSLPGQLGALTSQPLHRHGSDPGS
Assay [4] relates to Staphylococcus aureus. The experiment in a line: Growth inhibition of wild type Staphylococcus aureus Newman at 0.2 mM incubated for overnight. It counts as functional, organism-based. The method in brief:
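A 20 mM DMSO stock was diluted in TSB to 0.2 mM final, with a DMSO growth control. Dilutions were overlaid with paraffin and held 4 h at 37 °C. Overnight cultures were PBS-washed and added to a final OD600 ≈ 0.05. Plates were incubated overnight at 37 °C with OD600 read every 30 min.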

Assay [5] concerns Staphylococcus aureus. The experiment in a line: Growth inhibition of methicillin-resistant Staphylococcus aureus USA300 LAC at 0.2 mM incubated for overnight. It counts as functional, organism-based. The method in brief:
as §1

In another assay the test system is HEK-293T. The experiment in a line: Cytotoxicity against HEK293T cells assessed as reduction in cell viability after 72 hrs by CCK-8 assay. Format: functional. Particulars: Homo sapiens. The method, boiled down: as §3
Assay [6] relates to Staphylococcus aureus. The assay can be described thus: Antibacterial activity against wild type Staphylococcus aureus Newman infected in BALB/c mouse assessed as decrease in bacterial survival in mouse kidney at 0.1 to 0.4 mg, ip bid administered 4.5 days before 24 hrs bacterial infection measured after 90 hrs. Format: functional, organism-based. The method in brief: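 Female BALB/c mice, 6-8 weeks old, infected retro-orbitally with 2.2 × 10⁷ CFU S. aureus Newman. Intraperitoneal dosing in 12 intervals: pre-treatment groups received a total of 50 or 200 mg/kg starting before infection; post-treatment groups received a total of 39 or 156 mg/kg starting 6 h after infection. Vehicle was ddH₂O. At 90 h post-infection, liver or kidney was homogenized in PBS/0.01% Triton X-100 and plated on TSA for CFU.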

Assay [7] addresses T1, 4,4'-diapophytoene desaturase (4,4'-diaponeurosporene-forming) (Staphylococcus aureus (strain Newman)) (UniProt O07855).
T1 sequence (whole entry): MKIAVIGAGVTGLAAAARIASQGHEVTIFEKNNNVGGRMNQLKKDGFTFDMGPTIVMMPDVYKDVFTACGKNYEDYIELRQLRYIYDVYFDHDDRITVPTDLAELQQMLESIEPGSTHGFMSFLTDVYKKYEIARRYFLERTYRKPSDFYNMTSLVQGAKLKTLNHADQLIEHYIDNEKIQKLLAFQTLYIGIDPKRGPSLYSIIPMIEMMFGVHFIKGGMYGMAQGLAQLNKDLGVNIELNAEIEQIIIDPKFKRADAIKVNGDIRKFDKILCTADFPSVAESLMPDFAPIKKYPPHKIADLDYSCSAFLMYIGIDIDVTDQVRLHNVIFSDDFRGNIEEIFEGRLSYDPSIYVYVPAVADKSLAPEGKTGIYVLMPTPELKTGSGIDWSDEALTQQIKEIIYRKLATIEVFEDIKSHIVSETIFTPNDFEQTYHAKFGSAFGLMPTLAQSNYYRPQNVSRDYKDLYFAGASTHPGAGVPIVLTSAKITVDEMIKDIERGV
The assay can be described thus: Inhibition of CrtN in methicillin-resistant Staphylococcus aureus USA300 LAC assessed as bacterial survival at 1 uM after 24 hrs by H2O2 killing assay (reference value: 29.67%).

In assay [8] the test system is Staphylococcus aureus. The assay can be described thus: Growth inhibition of vancomycin-intermediate methicillin-resistant Staphylococcus aureus Mu50 at 0.2 mM incubated for overnight. Format: functional, organism-based. The method, boiled down:
as §1

Assay [9] deals with Staphylococcus aureus. The experiment in a line: Antibacterial activity against wild type Staphylococcus aureus Newman infected in BALB/c mouse assessed as decrease in bacterial survival in mouse liver at 0.4 mg, ip bid administered 4.5 days before 12 hrs bacterial infection measured after 90 hrs relative to control. It counts as functional.
For assay [10], the target named is T1, 4,4'-diapophytoene desaturase (4,4'-diaponeurosporene-forming) (Staphylococcus aureus (strain Newman)). The assay can be described thus: Inhibition of CrtN in methicillin-resistant Staphylococcus aureus USA400 MW2 assessed as bacterial survival at 1 uM after 24 hrs by H2O2 killing assay (reference value: 26.33%).
In assay [11] the target is T2, 4,4'-diapophytoene desaturase (4,4'-diaponeurosporene-forming) (Staphylococcus aureus (strain Newman), UniProt O07855).
T2 sequence (O07855 whole entry): T1 sequence (whole entry)
The experiment in a line: Inhibition of Staphylococcus aureus Newman 6His-tagged CrtN expressed in Escherichia coli BL21(DE3) assessed as 4,4'-diapophytoene accumulation.

In assay [12] the test system is Staphylococcus aureus. The experiment in a line: Antibacterial activity against vancomycin-intermediate methicillin-resistant Staphylococcus aureus Mu50 infected in BALB/c mouse assessed as decrease in bacterial survival in mouse kidney at 0.1 to 0.4 mg, ip bid administered 4.5 days before 24 hrs bacterial infection measured after 90 hrs. Format: functional, organism-based. The method in brief:
(§4)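 6–8-week-old female BALB/c mice (SPF) dosed intraperitoneally twice daily over 4.5 d at 0.1 or 0.4 mg/bid. Pre-treatment started before infection; post-treatment started 6 h after infection. Vancomycin and linezolid controls given as pre-treatment at 0.4 mg/bid. Retro-orbital inoculation: Mu50 1.1 × 10⁹ CFU, NRS271 1.8 × 10⁸ CFU. Kidneys and livers homogenised in PBS/0.01% Triton X-100 and plated on TSA for CFU.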

The target in assay [13] is T1, 4,4'-diapophytoene desaturase (4,4'-diaponeurosporene-forming) (Staphylococcus aureus (strain Newman)). The experiment in a line: Inhibition of Staphylococcus aureus Newman 6His-tagged CrtN expressed in Escherichia coli BL21(DE3) assessed as 4,4'-diapophytoene accumulation by UV-HPLC analysis. Particulars: Staphylococcus aureus subsp. aureus str. Newman. The method, boiled down: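 Substrate was E. coli-derived diapophytoene emulsified with phosphatidylcholine in 0.02 M HEPES pH 7.5. Run anaerobically (glucose oxidase 20 U/mL, catalase 20000 U/mL, glucose 2 mM final) overnight at 37 °C, stopped with methanol. Triplicate; diapophytoene monitored by HPLC at 286 nm.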

Assay [14] relates to Staphylococcus aureus. The assay can be described thus: Inhibition of pigmentation in methicillin/linezolid-resistant Staphylococcus aureus NRS271 after 48 hrs by spectrophotometric method. The conditions noted are these: NRS271, 48 h. It counts as functional, organism-based. The method, boiled down: as §2
Assay [15] concerns Staphylococcus aureus. The experiment in a line: Antibacterial activity against vancomycin-intermediate methicillin-resistant Staphylococcus aureus Mu50 infected in BALB/c mouse assessed as decrease in bacterial survival in mouse kidney at 0.1 to 0.4 mg, ip bid administered 4.5 days after 6 hrs bacterial infection measured after 90 hrs. Format: functional, organism-based. The method in brief: as §4

SMILES strings stand for the structures. Calls of active or inactive are those of the source. No cut-off for these calls is given here.

`CN(C/C=C/C=C/c1ccc(C(F)(F)F)cc1F)Cc1ccc2c(c1)OCO2.Cl`: the “growth inhibition (GI)” value in the assay with Staphylococcus aureus [1], in the assay on Staphylococcus aureus [4], with Staphylococcus aureus [5] and with Staphylococcus aureus [8] was “inactive” throughout. For the same compound, the IC50 with Staphylococcus aureus [2] came to 0.0129 µM; in assay [3], 14 µM; in [11], 0.408 µM; in the assay on Staphylococcus aureus [14], 0.0041 µM. Further, the half-maximal cytotoxic concentration (CC50) amounted to 90.3 µM with HepG2 and 92.6 µM with HEK-293T. In addition, the outcome in the assay with Staphylococcus aureus [6], with Staphylococcus aureus [12] and in the assay with Staphylococcus aureus [15] was Active. For the same compound, the Survival in assay [7] is 2.67%; in assay [10], 2.33%. The Activity with Staphylococcus aureus [9] came out at 98.74%. Besides, in [13], the inhibition entry is “Active”.

These data come from ChEMBL document CHEMBL4145474, “Discovery of novel piperonyl derivatives as diapophytoene desaturase inhibitors for the treatment of methicillin-, vancomycin- and linezolid-resistant Staphylococcus aureus infections” (Eur J Med Chem, 2018).
